Screens deposited in PubChem by Broad Institute.
T cruzi intra: inhibitors of intracellular Trypanosoma cruzi; intracellular Trypanosoma cruzi in host cells, plate reader; activity score (inhibition), % at 5.01 µM; 22,000 tested, 4.9% active; AID 651903; in the data active means activity score above about 55%;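 further: parasites and compound incubated about four days before reading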
INS-1E rescue: rescue of cytokine-induced death in INS-1E beta cells | protection from cytokine-induced ATP loss, % at 10 µM | INS-1E cytokine-induced death, ATP luminescence, 48 h; normalised: neutral wells 0, positive control 100 | 20,000 tested, 0.1% active | AID 488910;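 active means mean replicate protection from cytokine-induced ATP loss at least 50% and at least 75% of replicates each reaching 50%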
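Material: INS-1E rat cells; Quantity: 8000 cells/well; Buffer or medium: phenol-red-free RPMI with 5% fetal bovine serum; Probe or stimulus: cytokine cocktail of IFN-γ, TNF-α and IL-1β; Compound dosing: single test concentration per compound, delivered by pin transfer; Incubation: 48 h co-treatment, 10 min post-lysis read; Signal: CellTiter-Glo luminescence.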
YB-1 expr inh: YB-1 expression inhibition. 30,000 tested, 0.37% active. U2OS, qRT-PCR YB-1 vs CDIP delta delta Cp, 16 h; stronger effect = higher value; zero = DMSO, each unit about twofold. delta delta Cp (YB-1 minus CDIP) (test concentration not listed). AID 434959;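 active means delta delta Cp rounded down to an integer at or above 3, about 3 SD of DMSO wells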;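 further: higher means less YB-1 transcript or more CDIP transcript relative to DMSO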
Hits are given with their value. Shown is part of a subset that was picked to be rich in hits.

`C[C@H](CO)N1C[C@H](C)[C@H](CN(C)Cc2ccc(C(F)(F)F)cc2)Oc2ccc(NC(=O)Cc3ccccc3)cc2C1=O` gave T cruzi intra 64.1 and YB-1 expr inh inactive.
For C=C(CO)C(=O)O[C@H]1C[C@H]2C(=C)C[C@H](OC(=O)C(=C)CO)[C@H]3C(=C)C(=O)O[C@@H]3[C@H]2C1=C the results were YB-1 expr inh inactive.
`COc1ccc(CN(C)C[C@@H]2Oc3ccc(NC(=O)Cc4cn(C)c5ccccc45)cc3CC(=O)N([C@H](C)CO)C[C@H]2C)cc1` gave T cruzi intra 65, INS-1E rescue inactive and YB-1 expr inh inactive.
Screening O=C(CCCCCC(=O)Nc1ccccc1O)N/N=C\c1cccnc1Cl returned T cruzi intra inactive, INS-1E rescue inactive and YB-1 expr inh inactive.
`C[C@H](CO)N1C[C@H](C)[C@H](CN(C)Cc2ccc(Oc3ccccc3)cc2)Oc2ccc(NC(=O)Cc3cn(C)c4ccccc34)cc2CC1=O` gave T cruzi intra inactive, INS-1E rescue inactive and YB-1 expr inh inactive.
`CC1CCC(C(C)C)C(NC(=O)c2cccc3ccccc23)C1` (stereo not drawn) gave YB-1 expr inh inactive.
CSc1sc(C(=O)NN)cc1-c1nc(C)cs1 was read as YB-1 expr inh inactive.
C[C@@H]1CN([C@@H](C)CO)C(=O)c2cccc(NC(=O)c3cnccn3)c2O[C@@H]1CN(C)Cc1ccc(Oc2ccccc2)cc1 was read as T cruzi intra inactive, INS-1E rescue inactive and YB-1 expr inh inactive.
`C[C@H](CO)N1C[C@H](C)[C@@H](CN(C)CC2CCCCC2)Oc2c(NC(=O)c3ccc(-c4nccs4)cc3)cccc2C1=O` gave T cruzi intra inactive, INS-1E rescue inactive and YB-1 expr inh inactive.
Screening C[C@@H]1CN([C@H](C)CO)C(=O)c2cccc(NC(=O)NC3CCCCC3)c2O[C@@H]1CN(C)Cc1ccc(C(=O)Nc2ccccc2N)cc1 returned T cruzi intra 67, INS-1E rescue inactive and YB-1 expr inh inactive.
For C[C@H](CO)N1C[C@H](C)[C@@H](CN(C)C(=O)Nc2ccc(F)cc2)Oc2c(NC(=O)c3nc4ccccc4s3)cccc2C1=O the results were T cruzi intra inactive, INS-1E rescue inactive and YB-1 expr inh inactive.
C[C@H](CO)N1C[C@H](C)[C@@H](CN(C)Cc2ccc3c(c2)OCO3)Oc2c(NC(=O)CCCCCC(=O)Nc3ccccc3N)cccc2C1=O was read as T cruzi intra 73, INS-1E rescue inactive and YB-1 expr inh inactive.
C[C@@H]1CN([C@@H](C)CO)C(=O)c2cccc(NC(=O)c3ccc(-c4nccs4)cc3)c2O[C@@H]1CN(C)C(=O)Nc1ccc(C(F)(F)F)cc1 was read as T cruzi intra 66.3, INS-1E rescue inactive and YB-1 expr inh inactive.
For CN(C)c1ccc(/C=N/NC(=O)c2ccccc2O)cc1 the results were T cruzi intra inactive, INS-1E rescue inactive and YB-1 expr inh inactive.
For COc1ccc2nc3c(cc2c1)c(=O)n(C)c(=O)n3C the results were YB-1 expr inh inactive.
C[C@@H]1CN([C@@H](C)CO)C(=O)c2cccc(N(C)C)c2O[C@H]1CN(C)Cc1ccccc1 was read as T cruzi intra inactive, INS-1E rescue inactive and YB-1 expr inh 14.
Screening C[C@H]1CN([C@@H](C)CO)C(=O)c2cccc(NC(=O)c3ccncc3)c2O[C@@H]1CN(C)Cc1ccccc1 returned T cruzi intra 81, INS-1E rescue inactive and YB-1 expr inh inactive.
Screening O=C(N/N=C/c1cc(O)ccc1O)c1ccccn1 returned T cruzi intra inactive, INS-1E rescue inactive and YB-1 expr inh inactive.
For C[C@@H]1CN([C@H](C)CO)C(=O)c2cccc(NC(=O)c3ccc(-c4nccs4)cc3)c2O[C@H]1CN(C)Cc1ccccc1 the results were T cruzi intra inactive, INS-1E rescue inactive and YB-1 expr inh inactive.
For C[C@H](CO)N1C[C@H](C)[C@@H](CN(C)Cc2ccccc2)Oc2c(cccc2N(C)C)C1=O the results were T cruzi intra inactive, INS-1E rescue inactive and YB-1 expr inh inactive.
`COC(=O)CCCCCCC(=O)N/N=C/c1ccccc1C(=O)O` gave T cruzi intra inactive, INS-1E rescue inactive and YB-1 expr inh inactive.
Screening COc1ccc(CN(C)C[C@H]2Oc3ccc(NC(=O)Cc4cn(C)c5ccccc45)cc3CC(=O)N([C@H](C)CO)C[C@H]2C)cc1 returned T cruzi intra inactive, INS-1E rescue inactive and YB-1 expr inh inactive.
For C[C@@H]1CN([C@H](C)CO)C(=O)c2cccc(NC(=O)c3ccncc3)c2O[C@H]1CN(C)Cc1ccc(C(=O)O)cc1 the results were T cruzi intra inactive, INS-1E rescue inactive and YB-1 expr inh inactive.
For C=CCNC(=O)[C@H]1[C@@H]2C(=O)O[C@@H](c3ccccc3)[C@@H](c3ccccc3)N2[C@@H](c2ccc(O)cc2)[C@]12C(=O)Nc1ccc(C#CCC(C(=O)OC)C(=O)OC)cc12 the results were YB-1 expr inh inactive.
